Measured values pooled from the literature.
Lines come from different studies, so protocols differ. pIC50: −log10 of the molar value.
HDAC5: Histone deacetylase 5 (HDAC5, Homo sapiens, UniProt Q9UQL6)
DRD3: D(3) dopamine receptor (DRD3, Homo sapiens, UniProt P35462)
SLC6A3: Sodium-dependent dopamine transporter (SLC6A3, Homo sapiens, UniProt Q01959)

| Compound | target | observed | action | method | pIC50 |
| --- | --- | --- | --- | --- | --- |
| Cc1cc(O)c(-c2ccc([C@@H](C)CN(C)C)cc2)c2c1[nH]c(=O)c1sccc12 | Cyclin-dependent kinase 12, with cyclin K (CDK12, Homo sapiens, UniProt Q9NYV4) | enzyme activity | inhibitor | – | < 6.00 |
| O=C(NO)c1ccc(Cn2cnc3c(Nc4cccc([N+](=O)[O-])c4)ncnc32)cc1 | HDAC5 | enzyme activity | inhibitor | – | 5.94 |
| Cc1[nH]c(C)c(S(=O)(=O)Nc2cc(Cl)cc(Cl)c2Cl)c1C(=O)N1CCC(F)(F)C1 | DRD3 | β-arrestin recruitment | antagonist | – | 4.92 |
| CCCN(CCC)S(=O)(=O)c1ccc(C(=O)O)cc1 | Taste receptor type 2 member 16 (TAS2R16, Homo sapiens, UniProt Q9NYV7) | inositol phosphate | antagonist | TR-FRET | 3.11 |
| CN(C)C(=O)c1cc2cnc(Nc3ccc(-c4ccc5c(=O)cc(N6CCOCC6)oc5c4)cc3)nc2n1C1CCCC1 | DNA-dependent protein kinase catalytic subunit (PRKDC, Homo sapiens, UniProt P78527) | enzyme activity | inhibitor | – | 6.72 |
| CCc1ccc(NS(=O)(=O)c2c(C)[nH]c(C)c2C(=O)N2CCC(F)(F)C2)cc1Cl | DRD3 | β-arrestin recruitment | antagonist | – | 5.28 |
| CNc1nc(C#Cc2ccc(Cl)s2)nc2c1ncn2[C@H]1[C@H](O)[C@H](O)[C@]2(C(=O)OC)C[C@H]12 | SLC6A3 | transporter uptake | inhibitor | radiometric | 6.42 |
| N=C(N)c1ccc(OCCCCCOc2ccc(C(=N)N)cc2)cc1 | Coagulation factor XI (F11, Homo sapiens, UniProt P03951) | enzyme activity | inhibitor | absorbance | < 4.00 |
| Cc1[nH]c(C)c(C(=O)N2CCC(F)(F)C2)c1C(=O)Nc1ccc(C(F)(F)F)c(Cl)c1 | DRD3 | β-arrestin recruitment | antagonist | – | 4.39 |
| COc1ccc(N(Cc2csc(-c3ccc(Br)cc3)n2)C(=O)CCCCCC(=O)NO)cc1 | HDAC5 | enzyme activity | inhibitor | – | < 5.00 |
| CN1CCN(c2nc(-c3cc4cc(Br)ccc4oc3=O)cs2)CC1 | Carbonic anhydrase 12 (CA12, Homo sapiens, UniProt O43570) | enzyme activity | inhibitor | absorbance | 5.55 |
| COc1ccc(N(Cc2csc(-c3ccccc3)n2)C(=O)CCCCCC(=O)NO)cc1 | HDAC5 | enzyme activity | inhibitor | – | < 5.00 |
| Cc1[nH]c(C)c(S(=O)(=O)Nc2ccc(Cl)c(C(F)(F)F)c2)c1C(=O)N1CCC(F)(F)C1 | DRD3 | G protein activation | antagonist | BRET | 4.82 |
| COc1c(Cl)cccc1Nc1c(-c2ccncc2OC[C@@H]2COCCO2)[nH]c2c1C(=O)NCC2 | Discoidin domain-containing receptor 2 (DDR2, Homo sapiens, UniProt Q16832) | ligand displacement | – | TR-FRET | 7.28 |
| CNc1nc(C#Cc2ccc(Cl)s2)nc2c1ncn2[C@H]1[C@H](O)[C@H](O)[C@]2(CC#N)C[C@H]12 | SLC6A3 | transporter uptake | inhibitor | radiometric | 6.44 |
| Nc1cnccc1Nc1ccc(Cl)c(Cl)c1 | DNA repair nuclease/redox regulator APEX1 (APEX1, Homo sapiens, UniProt P27695) | enzyme activity | inhibitor | – | < 4.00 |
